Test results reported in ChEMBL document CHEMBL1275447 (Antimicrob Agents Chemother, 2008).
Values after ≈ are worked out from the molar mass of the structure shown. Active and inactive are the calls of the source. The calls are words filed in the database; no cut-off is given here.

How the values were obtained:
Pseudomonas aeruginosa [1] = test: Antibacterial activity against Pseudomonas aeruginosa isolate 1055 by microdilution method; format: functional
Pseudomonas aeruginosa [2] = test: Antibacterial activity against Pseudomonas aeruginosa isolate 1062 by microdilution method; format: functional
Pseudomonas aeruginosa [3] = test: Antibacterial activity against Pseudomonas aeruginosa isolate 906 by microdilution method; format: functional
Pseudomonas aeruginosa [4] = test: Antibacterial activity against Pseudomonas aeruginosa isolate 979 by microdilution method; format: functional
Pseudomonas aeruginosa [5] = test: Antibacterial activity against Pseudomonas aeruginosa isolate 1060 by microdilution method; format: functional
Outline: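 CLSI broth microdilution in cation-adjusted Mueller-Hinton broth (20–25 mg/liter Ca, 10–12.5 mg/liter Mg). Standard inoculum 10⁵ CFU/ml, incubated in ambient air. Clinical hospital isolates.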

Pseudomonas aeruginosa [6] = test: Antibacterial activity against Pseudomonas aeruginosa isolate 896 by microdilution method; format: functional
[7] = fT>MIC in human infected with Pseudomonas aeruginosa isolate 993 at 500 mg administered as 1 hr infusion; format: functional
[8] = fT>MIC in human infected with Pseudomonas aeruginosa isolate 1062 at 500 mg administered as 1 hr infusion; format: functional
[9] = fT>MIC in human infected with Pseudomonas aeruginosa isolate 1082 at 500 mg administered as 1 hr infusion; format: functional
[10] = fT>MIC in human infected with Pseudomonas aeruginosa isolate 979 at 500 mg administered as 1 hr infusion; format: functional
[11] = fT>MIC in human infected with Pseudomonas aeruginosa isolate 944 at 500 mg administered as 1 hr infusion; format: functional
[12] = fT>MIC in human infected with Pseudomonas aeruginosa isolate 1050 at 500 mg administered as 1 hr infusion; format: functional
[13] = fT>MIC in human infected with Pseudomonas aeruginosa isolate 1060 at 500 mg administered as 1 hr infusion; format: functional
[14] = fT>MIC in human infected with Pseudomonas aeruginosa isolate 944 at 500 mg administered as 4 hr infusion; format: functional
[15] = fT>MIC in human infected with Pseudomonas aeruginosa isolate 1050 at 500 mg administered as 4 hr infusion; format: functional
[16] = fT>MIC in human infected with Pseudomonas aeruginosa isolate 896 at 500 mg administered as 4 hr infusion; format: functional
[17] = fT>MIC in human infected with Pseudomonas aeruginosa isolate 1006 at 500 mg administered as 4 hr infusion; format: functional
[18] = fT>MIC in neutropenic mouse infected with Pseudomonas aeruginosa isolate 993 at 500 mg administered as 1 hr infusion; format: functional
Outline: (§1)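 Free-drug time above MIC simulated from one-compartment mouse serum PK (25.2% protein binding). The mice were cyclophosphamide-neutropenic and uranyl nitrate-renally impaired. Regimen was subcutaneous 10, 15, 2.5, 1.25, 0.5, 0.25 mg/kg at 0, 0.5, 2.5, 4, 5.5, 7 h, repeated every 8 h over 24 h.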

[19] = fT>MIC in neutropenic mouse infected with Pseudomonas aeruginosa isolate 1029 at 500 mg administered as 1 hr infusion; format: functional
[20] = fT>MIC in neutropenic mouse infected with Pseudomonas aeruginosa isolate 869 at 500 mg administered as 1 hr infusion; format: functional; outline: as §1
[21] = fT>MIC in neutropenic mouse infected with Pseudomonas aeruginosa isolate 1055 at 500 mg administered as 1 hr infusion; format: functional; outline: as §1
[22] = fT>MIC in neutropenic mouse infected with Pseudomonas aeruginosa isolate 935 at 500 mg administered as 1 hr infusion; format: functional; outline: as §1
[23] = fT>MIC in neutropenic mouse infected with Pseudomonas aeruginosa isolate 979 at 500 mg administered as 1 hr infusion; format: functional; outline: as §1
[24] = fT>MIC in neutropenic mouse infected with Pseudomonas aeruginosa isolate 1058 at 500 mg administered as 1 hr infusion; format: functional; outline: as §1
[25] = fT>MIC in neutropenic mouse infected with Pseudomonas aeruginosa isolate 1060 at 500 mg administered as 1 hr infusion; format: functional; outline: as §1
[26] = fT>MIC in neutropenic mouse infected with Pseudomonas aeruginosa isolate 1055 at 500 mg administered as 4 hr infusion; format: functional
Outline: (§2)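 Mouse fT>MIC was modelled with first-order one-compartment serum PK and 25.2% binding. Mice were neutropenic (cyclophosphamide) with uranyl nitrate renal impairment. Subcutaneous doses were 5.5, 2.25, 4.5, 4.5, 4.5, 4.5, 0.75, 0.375 mg/kg at 0, 0.5, 1.5, 2.5, 3.5, 4.5, 6, 7.5 h per 8-h interval over 24 h.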

[27] = fT>MIC in neutropenic mouse infected with Pseudomonas aeruginosa isolate 935 at 500 mg administered as 4 hr infusion; format: functional; outline: as §2
[28] = fT>MIC in neutropenic mouse infected with Pseudomonas aeruginosa isolate 1052 at 500 mg administered as 4 hr infusion; format: functional; outline: as §2
[29] = fT>MIC in neutropenic mouse infected with Pseudomonas aeruginosa isolate 1082 at 500 mg administered as 4 hr infusion; format: functional; outline: as §2
[30] = fT>MIC in neutropenic mouse infected with Pseudomonas aeruginosa isolate 1036 at 500 mg administered as 4 hr infusion; format: functional; outline: as §2
[31] = fT>MIC in neutropenic mouse infected with Pseudomonas aeruginosa isolate 1050 at 500 mg administered as 4 hr infusion; format: functional; outline: as §2
[32] = fT>MIC in neutropenic mouse infected with Pseudomonas aeruginosa isolate 936 at 500 mg administered as 4 hr infusion; format: functional; outline: as §2
[33] = Cmax in Pseudomonas aeruginosa ATCC 27853 infected neutropenic ICR mouse at 10 mg/kg, sc administered as single dose 2 hrs postinfection by HPLC; format: ADME, organism-based; design: dose 10 mg/kg, route subcutaneous; conditions: in vivo
Outline: (§3)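 Neutropenic mice (cyclophosphamide ip 150 and 100 mg/kg, 4 and 1 days before inoculation) with uranyl nitrate 5 mg/kg ip 3 days before, for renal impairment. Thigh infection with ATCC 27853 at 10⁶ CFU/ml, 0.1 ml per thigh. Single sc doses 2 h later. Intracardiac blood from 6–12 mice per time point, eight time points over 4 h. Serum assayed by HPLC (linear 0.5–40 μg/ml). One-compartment first-order fit.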

[34] = Tmax in Pseudomonas aeruginosa ATCC 27853 infected neutropenic ICR mouse at 50 mg/kg, sc administered as single dose 2 hrs postinfection by HPLC; format: ADME, organism-based; design: dose 50 mg/kg, route subcutaneous; conditions: in vivo; outline: as §3
[35] = Tmax in Pseudomonas aeruginosa ATCC 27853 infected neutropenic ICR mouse at 150 mg/kg, sc administered as single dose 2 hrs postinfection by HPLC; format: ADME, organism-based; design: dose 150 mg/kg, route subcutaneous; conditions: in vivo; outline: as §3
[36] = Clearance in Pseudomonas aeruginosa ATCC 27853 infected neutropenic ICR mouse at 10 mg/kg, sc administered as single dose 2 hrs postinfection; format: ADME, organism-based; design: dose 10 mg/kg, route subcutaneous; conditions: in vivo; outline: as §3
[37] = fT>MIC in neutropenic mouse thigh infection model at 4 to 8 ug/ml after 24 hrs; format: functional; outline: as §1
Pseudomonas aeruginosa [38] = test: Antibacterial activity against Pseudomonas aeruginosa isolate 1050 by fractionation study; format: functional
Pseudomonas aeruginosa [39] = test: Antibacterial activity against Pseudomonas aeruginosa at 2 times MIC; format: functional, organism-based
Outline: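 Time-kill in cation-adjusted Mueller-Hinton broth. Inoculum from overnight culture set to 0.5 McFarland, final 10⁶ CFU/ml, 37°C in ambient air for 24 h. 1×, 2× and 7× MIC plus drug-free controls. Samples taken at 0, 2, 4, 6, 12 and 24 h and plated on sheep blood agar. Detection limit 10² CFU/ml.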

C[C@@H](O)[C@H]1C(=O)N2C(C(=O)O)=C(S[C@@H]3CN[C@H](CNS(N)(=O)=O)C3)[C@H](C)[C@H]12 [DORIPENEM]
MIC (Pseudomonas aeruginosa [1]): 0.5 µg/mL (≈ 1.19 µM)
MIC (Pseudomonas aeruginosa [2]): 0.5 µg/mL (≈ 1.19 µM)
MIC (Pseudomonas aeruginosa [3]): 2 µg/mL (≈ 4.76 µM)
MIC (Pseudomonas aeruginosa [4]): 2 µg/mL (≈ 4.76 µM)
MIC (Pseudomonas aeruginosa [5]): 4 µg/mL (≈ 9.51 µM)
MIC (Pseudomonas aeruginosa [6]): 8 µg/mL (≈ 19 µM)
fT>MIC [7]: 100%
fT>MIC [8]: 72.5%
fT>MIC [9]: 55%
fT>MIC [10]: 40%
fT>MIC [11]: 27.5%
fT>MIC [12]: 27.5%
fT>MIC [13]: 27.5%
fT>MIC [14]: 55%
fT>MIC [15]: 55%
fT>MIC [16]: 0%
fT>MIC [17]: 0%
fT>MIC [18]: 100%
fT>MIC [19]: 100%
fT>MIC [20]: 90%
fT>MIC [21]: 75%
fT>MIC [22]: 55%
fT>MIC [23]: 42.5%
fT>MIC [24]: 42.5%
fT>MIC [25]: 30%
fT>MIC [26]: 95%
fT>MIC [27]: 82.5%
fT>MIC [28]: 82.5%
fT>MIC [29]: 82.5%
fT>MIC [30]: 70%
fT>MIC [31]: 52.5%
fT>MIC [32]: 0%
Cmax [33]: 16300 ng/mL
Tmax [34]: 22.8 min
Tmax [35]: 13.2 min
CL/F [36]: 11.2 mL/min/kg
fT>MIC [37]: 20%
MIC (Pseudomonas aeruginosa [38]): 4 µg/mL (≈ 9.51 µM)
Activity (Pseudomonas aeruginosa [39]): inactive
